According to paper PMC8092417 (Anti-cancer drugs, 2020):

Key:
[1] = target: RET (Homo sapiens, UniProt P07949); assay: Kinase inhibition assay; format: biochemical; details: 1 μM
[2] = system: MDA-MB-231 M2 spheres; assay: Mammosphere formation and area quantification; format: cell-based, human; details: MDA-MB-231, 7 days treatment
Procedure, shortened: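 MDA-MB-231 cells were seeded at 1,000/well in low-attachment wells in serum-free F12/DMEM plus B-27 and allowed 24 h to form spheres. Spheres were then treated with test compound or DMSO for one week, re-dosed every three days. Imaging was at 40X or 100X. Sphere length and width were measured, area was calculated, and values were compared with DMSO controls.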

[3] = system: BT-549 cells; assay: Crystal violet staining, cells remaining / viability dose-response; format: cell-based, human
Procedure, shortened: (§1)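 Cells were plated at 5,000/well in 5% charcoal-stripped DMEM for 48 h, then exposed to test compound or DMSO vehicle for 72 h at 37 °C, 5% CO2. They were fixed with glutaraldehyde for 20 min and stained for 20 min with 0.1% crystal violet in 90% methanol. After overnight drying, cells were lysed in 33% acetic acid and read at 620 nm. Signal was normalized to DMSO and plotted as dose-response.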

[4] = system: TU-BcX-4IC cells; assay: qRT-PCR of epithelial and mesenchymal genes; format: cell-based, human; details: 1 μM, 72 hours
Procedure, shortened: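 Cells were treated 72 h with test compound (1 μM) or DMSO. Total RNA was column-isolated and checked for quantity and quality by absorbance (260, 280 nm). Then 2 μg total RNA was reverse-transcribed and gene expression measured by qRT-PCR.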

[5] = system: HLA+CD44+CD24- cancer stem cells of TU-BcX-4IC-implanted mice; assay: Flow cytometry for circulating cancer stem cells in peripheral blood; format: in vivo, SCID/Beige mice; details: 25 mg/kg bid, vs DMSO vehicle
Procedure, shortened: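 Female SCID/Beige mice (n=5/group) carried TU-BcX-4IC tumor implants (3 × 3 mm) in the mammary fat pads and received i.p. test compound or DMSO vehicle twice daily for 15 days. Intracardiac blood was stored in EDTA […], RBC-lysed ([…] NH4Cl, pH 7.2–7.4), Fc-blocked, and stained with anti-human CD24, EpCAM and CD44. At least 5000 events were analyzed; n=4 mice/group; mean ± SEM.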

[6] = system: TU-BcX-4IC PDX model; assay: In vivo treatment of TU-BcX-4IC implants, tumor growth and metastasis; design: species or system SCID/Beige mice; details: 25 mg/kg bid intraperitoneally, 15 days, vs DMSO vehicle
Procedure, shortened: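 Female SCID/Beige mice (5/group) received bilateral mammary fat pad implants of TU-BcX-4IC tumour pieces (3 × 3 mm). Twice-daily intraperitoneal dosing with test compound or DMSO vehicle began 24 h after implantation. At sacrifice, lungs and livers were formalin-fixed, paraffin-embedded, sectioned and H&E-stained. Lesion area and number per section were quantified.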

[7] = system: MDA-MB-231 cells; assay: Crystal violet staining, cells remaining / viability dose-response; format: cell-based, human
Procedure, shortened: as §1

[8] = system: TU-BcX-4IC M2 spheres; assay: Mammosphere formation and area quantification; format: cell-based, human; details: 7 days treatment
Procedure, shortened: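 Cells were plated at 1,000/well in low-attachment plates in serum-free F12/DMEM with B-27 and left 24 h to form spheres. Spheres were then exposed to test compound or DMSO for one week, re-dosed every three days. Spheres were imaged at 40X or 100X, and length and width were measured to calculate area, which was compared with DMSO controls.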

Sequence of RET (P07949 29-1114): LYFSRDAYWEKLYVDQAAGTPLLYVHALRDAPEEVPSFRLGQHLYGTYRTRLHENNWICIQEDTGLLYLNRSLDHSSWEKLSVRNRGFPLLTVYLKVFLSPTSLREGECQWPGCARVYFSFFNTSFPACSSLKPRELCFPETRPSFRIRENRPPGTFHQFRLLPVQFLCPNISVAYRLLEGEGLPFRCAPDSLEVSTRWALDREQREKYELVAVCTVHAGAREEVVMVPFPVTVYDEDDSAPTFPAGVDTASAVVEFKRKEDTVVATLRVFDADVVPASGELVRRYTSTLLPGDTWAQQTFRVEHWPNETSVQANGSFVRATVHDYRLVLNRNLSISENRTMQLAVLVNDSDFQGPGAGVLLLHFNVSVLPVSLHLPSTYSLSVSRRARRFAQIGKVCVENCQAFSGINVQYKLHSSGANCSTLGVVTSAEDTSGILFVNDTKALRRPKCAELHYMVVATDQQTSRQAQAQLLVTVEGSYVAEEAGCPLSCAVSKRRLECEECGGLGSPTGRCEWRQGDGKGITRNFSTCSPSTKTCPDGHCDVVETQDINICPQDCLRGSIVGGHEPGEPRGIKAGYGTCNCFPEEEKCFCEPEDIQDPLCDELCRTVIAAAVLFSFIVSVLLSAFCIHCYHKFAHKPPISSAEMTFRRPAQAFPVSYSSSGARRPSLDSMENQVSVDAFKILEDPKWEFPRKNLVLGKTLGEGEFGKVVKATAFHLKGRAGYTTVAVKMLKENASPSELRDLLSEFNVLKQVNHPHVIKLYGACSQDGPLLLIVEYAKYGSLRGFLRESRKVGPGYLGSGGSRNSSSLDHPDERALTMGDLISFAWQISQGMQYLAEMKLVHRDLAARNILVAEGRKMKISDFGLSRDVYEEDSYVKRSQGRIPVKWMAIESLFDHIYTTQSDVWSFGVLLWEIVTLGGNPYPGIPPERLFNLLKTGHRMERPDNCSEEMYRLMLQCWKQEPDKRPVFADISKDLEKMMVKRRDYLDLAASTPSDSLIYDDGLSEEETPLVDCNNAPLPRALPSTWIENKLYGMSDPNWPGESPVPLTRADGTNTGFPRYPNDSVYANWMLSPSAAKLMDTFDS

In the case of `C[C@@H](Oc1cc(-n2cnc3ccc(NC(=O)NC(C)(C)C)cc32)sc1C(N)=O)c1ccccc1Cl` [GSK346294A], the “Activity against RET” value [1] is reported as “moderate activity”, the Sphere area [2] is reported as “significantly increased sphere area” and the “Number of cells remaining compared to DMSO controls” value ([3]; BT-549, 1 μM, 72 hours) is reported as “decreased the number of cells remaining”. The IC50 ([3]; Homo sapiens, BT-549, 72 h, read-out: IC-50, number of cells remaining) was 1 µM, the “MMP9 mRNA expression” value [4] was “Neither GSK346294A nor GSK448459A affected MMP9 expression” and the “ZEB1 mRNA expression” value [4] was “suppressed ZEB1 expression in TU-BcX-4IC cells albeit not significantly”. For the same molecule, the “cFOS mRNA expression” value [4] was “suppressive effects in all three TNBC cell lines, although not significantly”, the “CSC populations in peripheral blood” value [5] was “suppressed the CSC populations in the peripheral blood of mice implanted with TU-BcX-4IC tumors, although not significantly” and the “Area of liver metastases per section” value [6] was “minimally suppressed the area of liver metastases”. For the same molecule, the “Area of lung metastases per section” value [6] was “did not affect the area of lung metastases”, the “Growth of the primary tumor” value [6] was “did not affect growth of the tumor” and the “Metastasis to lungs and livers, overall” value [6] was “did not effectively suppress metastasis”. For the same molecule, the “Number of liver metastases per section” value [6] was “minimally suppressed”, the “Number of metastases per lung section” value [6] was “minimally reduce the overall number of metastases per lung section” and the IC50 ([7]; Homo sapiens, MDA-MB-231, 72 h, read-out: IC-50, number of cells remaining) was 50 µM. For the same molecule, the “Number of cells remaining compared to DMSO controls” value ([7]; MDA-MB-231, 1 μM, 72 hours) was “decreased the number of cells remaining” and the “Mammosphere formation (sphere area)” value [8] was “significantly suppressed mammosphere formation”.
